# Test results from PubChem BioAssay.
# The source made the active and inactive calls.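 The calls were made as follows, unless noted: active = Her2 level under about 52% in both replicate screens, with viability over 70% of control (limit read from the data); inconclusive = Her2 under the limit in one screen only, or viability under 70%; inactive = Her2 level above the set limit.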
# Key:
# [1] = target: Pantothenate synthetase (Mycobacterium tuberculosis (strain ATCC 25618 / H37Rv)) (UniProt P9WIL5); test: Coupled enzyme confirmation of inhibitors against recombinant Mtb PanC (AID 375; call rule not given here;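 also: 0% = full reaction with vehicle and 100% = no enzyme background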); details: coupled enzyme assay; at 10 µM, stronger effect = higher value
# Pantothenate synthetase (Mycobacterium tuberculosis (strain ATCC 25618 / H37Rv)), sequence (P9WIL5 whole entry, looked up): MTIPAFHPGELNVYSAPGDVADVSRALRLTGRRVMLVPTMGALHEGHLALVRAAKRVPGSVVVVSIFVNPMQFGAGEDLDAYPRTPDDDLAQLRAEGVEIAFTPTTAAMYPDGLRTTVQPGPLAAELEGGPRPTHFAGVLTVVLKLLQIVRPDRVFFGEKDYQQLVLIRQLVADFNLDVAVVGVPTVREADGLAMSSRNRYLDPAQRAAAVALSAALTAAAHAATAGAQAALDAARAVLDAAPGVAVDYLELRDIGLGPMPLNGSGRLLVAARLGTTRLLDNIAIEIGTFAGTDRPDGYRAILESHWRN
# [2] = Her2 expression decrease, cell viability multiplex – SKBR3 breast tumor cells, AlphaScreen, ATP viability, primary screen (AID 461); details: SKBR3 Her2 protein level, 18-24 h, measured here: SKBR3 viability, ATP luminescence, at 10 µM;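 as to Her2 level: lower value means less Her2 protein in the cells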;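 as to viability: percent of carrier control wells set as 100% viability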
# [3] = target: Receptor tyrosine-protein kinase erbB-2 (Homo sapiens) (UniProt P04626); test: as above; details: 18-24 h, at 10 µM, stronger effect = lower value
# Receptor tyrosine-protein kinase erbB-2 (Homo sapiens), sequence (P04626 whole entry, looked up): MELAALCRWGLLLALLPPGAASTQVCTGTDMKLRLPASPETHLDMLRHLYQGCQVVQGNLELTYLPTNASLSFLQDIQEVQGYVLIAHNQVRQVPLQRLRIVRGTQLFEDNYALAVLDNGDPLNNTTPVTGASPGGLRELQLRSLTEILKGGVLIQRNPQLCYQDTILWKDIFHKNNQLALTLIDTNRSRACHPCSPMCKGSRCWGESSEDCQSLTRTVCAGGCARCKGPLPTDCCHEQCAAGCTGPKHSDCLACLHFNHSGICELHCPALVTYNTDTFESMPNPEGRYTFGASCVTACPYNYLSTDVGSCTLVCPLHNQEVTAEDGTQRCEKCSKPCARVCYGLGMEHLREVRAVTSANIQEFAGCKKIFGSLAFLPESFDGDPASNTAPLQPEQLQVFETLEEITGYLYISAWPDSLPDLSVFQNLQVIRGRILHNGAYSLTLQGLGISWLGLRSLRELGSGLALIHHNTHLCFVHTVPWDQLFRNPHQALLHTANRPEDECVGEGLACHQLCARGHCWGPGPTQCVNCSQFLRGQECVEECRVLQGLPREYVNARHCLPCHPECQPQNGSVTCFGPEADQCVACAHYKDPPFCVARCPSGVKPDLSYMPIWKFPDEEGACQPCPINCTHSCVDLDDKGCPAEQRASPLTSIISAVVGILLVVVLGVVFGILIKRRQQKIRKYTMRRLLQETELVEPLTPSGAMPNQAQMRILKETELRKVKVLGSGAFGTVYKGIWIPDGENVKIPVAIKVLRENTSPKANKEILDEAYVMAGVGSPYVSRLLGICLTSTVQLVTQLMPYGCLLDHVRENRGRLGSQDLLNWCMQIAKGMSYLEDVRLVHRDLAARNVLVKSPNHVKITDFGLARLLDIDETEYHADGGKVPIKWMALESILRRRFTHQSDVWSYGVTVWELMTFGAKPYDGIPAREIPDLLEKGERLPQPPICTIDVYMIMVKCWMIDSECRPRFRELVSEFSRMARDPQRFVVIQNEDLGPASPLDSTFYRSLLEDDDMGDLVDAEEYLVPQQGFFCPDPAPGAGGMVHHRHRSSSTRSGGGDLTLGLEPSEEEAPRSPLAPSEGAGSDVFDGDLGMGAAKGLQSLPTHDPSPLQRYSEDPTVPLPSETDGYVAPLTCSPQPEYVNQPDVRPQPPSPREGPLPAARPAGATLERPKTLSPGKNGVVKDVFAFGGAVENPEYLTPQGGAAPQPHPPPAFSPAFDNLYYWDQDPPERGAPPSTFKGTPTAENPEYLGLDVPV
# [4] = reduced viability of SK-BR-3 breast cancer cells – cell-based, 24 h, human, pilot screen (AID 572;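 active = viability at or below 10% of carrier control in both of two separate runs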;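 also: compound exposure lasted between 18 and 24 h rather than exactly 24 h; 100% = carrier-treated control wells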); details: SK-BR-3 viability, CellTiter-Glo luminescence, at 10 µM, stronger effect = lower value
# [5] = HUVEC growth inhibition – cell-based, human, primary screen (AID 575;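 active = viability at or below 30% in both replicate assays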;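 also: 100% = median of untreated cell wells with 0.1% DMSO on each plate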); details: HUVEC proliferation, CellTiter-Glo luminescence, 72 h; at 10 µM; stronger effect = lower value
# Outline: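 Timing: 72 h treatment at 37 °C; material: HUVEC primary cells; technique: CellTiter-Glo luminescence measuring cellular ATP; controls: vehicle and MePR control wells; measure: percent of median DMSO-control luminescence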
# [6] = H69AR cell proliferation blockers – human, duplicate replicates, primary screen (AID 580;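 active = viability at or under a set limit in both replicates, limit being median viability minus 3 SD, cut at about 48% in these data, passing the limit was not always enough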;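 also: 100% = mean luminescence of untreated wells and 0% = no signal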); details: H69AR lung tumor cells viability, ATP luminescence, 72 h; at 10 µM; stronger effect = lower value
# [7] = MRP1 drug-resistance reversers in H69AR cells – cell-based, doxorubicin co-treatment, pilot screen (AID 601;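 active = viability loss from added drug above about 55%, and viability with drug at most 40%, in both replicates, limit read from the data, passing the limit was not always enough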); details: CellTiter-Glo, 72 h, at 10 µM; for differential viability (reversal): stronger effect = higher value
# [8] = yeast transport mutant growth inhibition pilot in 384-well plates, post-Golgi transport modulator project (AID 636; in the data active = inhibition above about 31%); details: absorbance 615 nm, about 18 h, stronger effect = higher value
# [9] = growth suppression of yeast trafficking mutant, preliminary HTS, modulators of trafficking downstream of Golgi apparatus project, 1536-format plate, OD 615 nm (AID 637; in the data active = inhibition above about 30%); details: yeast transport mutant growth, absorbance 615 nm, 18 h; stronger effect = higher value
# [10] = H69AR cells + 2 uM doxorubicin, measured here: viability with 2 uM doxorubicin, stronger effect = lower value
# [11] = H69AR cells, compound alone cytotoxicity
Compound,inhibition [1],viability [2],Her2 level [3],viability [4],viability [5],viability [6],differential viability (reversal) ([7]; H69AR cells + 2 uM doxorubicin),"viability [7, 10]","viability [7, 11]",inhibition [8],inhibition [9]
CC(=O)[C@H]1CC[C@H]2[C@@H]3CC[C@H]4C[C@H](O)CC[C@]4(C)[C@H]3C(=O)C[C@]12C,0% (inactive),112%,108% (inactive),112% (inactive),118% (inactive),104% (inactive),12.1% (inactive),92%,104%,,
CC(C)CC12CN3CCN(CC(C3)/C1=N/O)C2,0% (inactive),107%,101% (inactive),107% (inactive),108% (inactive),96.4% (inactive),8.57% (inactive),87.8%,96.4%,-5.54% (inactive),-0.98% (inactive)
NC(=O)OCCSc1nnc(-c2cccc(C(N)=S)c2)o1,2% (inactive),103%,88% (inactive),103% (inactive),108% (inactive),105% (inactive),13.7% (inactive),91%,105%,-6% (inactive),0.65% (inactive)
O=C(NC1(C(F)(F)F)Oc2ccc(Cl)cc2O1)N1CCC2(CC1)OCCO2 (configuration not stated),1% (inactive),91.5%,87.5% (inactive),91.5% (inactive),58.5% (inactive),27.9% (active),-23.8% (inactive),51.7%,27.9%,-2.47% (inactive),-5.56% (inactive)
COc1ccc(CN2CCN(c3ccccc3F)CC2)c(OC)c1,1% (inactive),92%,88% (inactive),92% (inactive),91.1% (inactive),128% (inactive),42.5% (inactive),85.4%,128%,-4.46% (inactive),-0.98% (inactive)
CCOc1ccc(Br)c(C2(O)CC(C)N(C)CC2C)c1 (configuration not stated),1% (inactive),80.5%,80.5% (inactive),80.5% (inactive),68.2% (inactive),96.7% (inactive),19.5% (inactive),77.1%,96.7%,-6% (inactive),-1.48% (inactive)
O=C(c1ccc2nc(-c3ccco3)c(-c3ccco3)nc2c1)N1CCC2(CC1)OCCO2,0% (inactive),93%,106% (inactive),93% (inactive),97.1% (inactive),90.5% (inactive),7.87% (inactive),82.7%,90.5%,-4.87% (inactive),4.33% (inactive)
O=C(O)C1(c2ccc(Cl)cc2)CCC1,0% (inactive),109%,91.5% (inactive),109% (inactive),97.2% (inactive),91.7% (inactive),-1.85% (inactive),93.6%,91.7%,-6.13% (inactive),-3.02% (inactive)
CCCCn1c(O)c(C(CC)=Nc2cccc(C(=O)O)c2)c(=O)[nH]c1=O,0% (inactive),97.5%,92% (inactive),97.5% (inactive),96.9% (inactive),102% (inactive),9.65% (inactive),92.6%,102%,-2.67% (inactive),-4.13% (inactive)
COc1ccc2[nH]cc(CCN(C)C)c2c1,0% (inactive),108%,126% (inactive),108% (inactive),86.3% (inactive),108% (inactive),8.63% (inactive),99.5%,108%,,
COc1ccccc1N1CCN(Cc2cccc(OC)c2O)CC1,0% (inactive),89%,93% (inactive),89% (inactive),118% (inactive),91.6% (inactive),5.07% (inactive),86.6%,91.6%,-5% (inactive),5.25% (inactive)
O=C1OCCC1NC1=NCCC1 (configuration not stated),0% (inactive),92%,91% (inactive),92% (inactive),111% (inactive),100% (inactive),13.1% (inactive),87.1%,100%,-0.78% (inactive),-5.41% (inactive)
Cc1nn(Cc2ccccc2Cl)c(Cl)c1C(=O)OCC(=O)NCc1ccco1,0% (inactive),85%,76% (inactive),85% (inactive),98.6% (inactive),85.6% (inactive),-6.68% (inactive),92.3%,85.6%,-3.2% (inactive),-0.82% (inactive)
COc1ccc(OC)c(C2=NOC(C(=O)N3CCC4(CC3)OCCO4)C2)c1 (configuration not stated),7% (inactive),106%,99% (inactive),106% (inactive),103% (inactive),99% (inactive),13% (inactive),86%,99%,-6.49% (inactive),0.5% (inactive)
CN1CCC(N(C)c2ncnc3ccc(Br)cc23)CC1,0% (inactive),100%,99.5% (inactive),100% (inactive),78.5% (inactive),87.9% (inactive),-25.8% (inactive),114%,87.9%,-6.1% (inactive),0.79% (inactive)
CC(C)OCCCNC(=O)c1c(N)n(CC2CCCO2)c2nc3ccccc3nc12 (configuration not stated),2% (inactive),100%,71.5% (inactive),100% (inactive),55.2% (inactive),59.6% (inactive),-19.6% (inactive),79.2%,59.6%,-4.8% (inactive),-4.13% (inactive)

Compound,inhibition [1],viability [2],Her2 level [3],viability [4],viability [5],viability [6],differential viability (reversal) ([7]; H69AR cells + 2 uM doxorubicin),"viability [7, 10]","viability [7, 11]",inhibition [8],inhibition [9]
Cn1c(O)c(C=NCc2ccco2)c(=O)n(C)c1=O,0% (inactive),106%,96% (inactive),106% (inactive),96.8% (inactive),95.1% (inactive),5% (inactive),90.1%,95.1%,-4.53% (inactive),14.7% (inactive)
COc1ccc(C(=O)C(C)(C)NO)cc1,0% (inactive),108%,100% (inactive),108% (inactive),99.9% (inactive),86.5% (inactive),-2.28% (inactive),88.8%,86.5%,-6.49% (inactive),0.48% (inactive)
O=C(CN1C(=O)CN=C(c2ccccc2)c2ccccc21)NCc1ccco1,2% (inactive),98%,100% (inactive),98% (inactive),96.7% (inactive),80.4% (inactive),-1.24% (inactive),81.7%,80.4%,-3.42% (inactive),-5% (inactive)
CCOc1ccc(-n2c(O)c(C=NCCN(CC)CC)c(=O)[nH]c2=O)cc1,0% (inactive),87%,105% (inactive),87% (inactive),100% (inactive),103% (inactive),-0.4% (inactive),103%,103%,2.13% (inactive),-8.06% (inactive)
N#Cc1ccccc1Cn1cc(C(=O)C2CC2)c2ccccc21,0% (inactive),86%,103% (inactive),86% (inactive),81.5% (inactive),59.4% (inactive),-32.4% (inactive),91.8%,59.4%,-3.38% (inactive),-5.5% (inactive)
COc1ccc(N2CCN(CCCN)CC2)cc1,0% (inactive),94.5%,88% (inactive),94.5% (inactive),72.6% (inactive),81.5% (inactive),3.81% (inactive),77.7%,81.5%,-0.91% (inactive),-1.27% (inactive)
CCCCn1c(O)c(C=NC2CCCCC2N)c(=O)[nH]c1=O (configuration not stated),0% (inactive),128%,96.5% (inactive),128% (inactive),92.6% (inactive),79.3% (inactive),4.94% (inactive),74.4%,79.3%,-2.6% (inactive),1.43% (inactive)
COC(=O)c1ccccc1-n1c(C)nc2ccccc2c1=O,4% (inactive),90%,105% (inactive),90% (inactive),111% (inactive),98.5% (inactive),3.37% (inactive),95.2%,98.5%,-2.5% (inactive),-5.97% (inactive)
Cc1ccc(OCC(=O)NCCN2CCN(C(=O)COc3ccc(C)cc3)CC2)cc1,0% (inactive),124%,106% (inactive),124% (inactive),88.5% (inactive),95.2% (inactive),1.29% (inactive),93.9%,95.2%,-1.76% (inactive),-5.56% (inactive)
CC1(C)C(c2ccccc2)=NC(c2cccnc2)N1O (configuration not stated),0% (inactive),106%,96% (inactive),106% (inactive),106% (inactive),95.3% (inactive),-4.39% (inactive),99.7%,95.3%,-6.76% (inactive),5.74% (inactive)
Cc1ccccc1NC1=NCCCS1,3% (inactive),106%,101% (inactive),106% (inactive),99.3% (inactive),95.1% (inactive),-1.09% (inactive),96.1%,95.1%,-4.61% (inactive),-0.67% (inactive)
CC#CP(=O)(OCC)C(O)(c1ccccc1)C(F)(F)F (configuration not stated),0% (inactive),91%,85% (inactive),91% (inactive),96.7% (inactive),96.9% (inactive),14.4% (inactive),82.5%,96.9%,-2.93% (inactive),2.13% (inactive)
CCOc1c(P(=S)(N(C)C)N(C)C)c(C)nn1-c1ccccc1,1% (inactive),83%,120% (inactive),83% (inactive),98.6% (inactive),101% (inactive),17% (inactive),84.1%,101%,-2.24% (inactive),-11% (inactive)
O=C(COc1ccc2ccccc2c1)N1CCN(C2CCN(Cc3ccccc3)CC2)CC1,0% (inactive),93%,92% (inactive),93% (inactive),62.5% (inactive),99.8% (inactive),3.83% (inactive),96%,99.8%,-0.13% (inactive),1.8% (inactive)
CC(=O)C1C(=O)NC23CCCCC2C1c1ccccc1O3 (configuration not stated),0% (inactive),88%,91.5% (inactive),88% (inactive),109% (inactive),99.3% (inactive),4.31% (inactive),95%,99.3%,-3.87% (inactive),-0.16% (inactive)
